What was measured:
Assay type in all cases: functional
MDA-MB-231 = assay: Cytotoxicity against human MDA-MB-231 cells
In short: (§1)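 Tested in a 60-cell-line human tumor panel screen; the read-out is growth inhibition, reported as GI50 for each cell line.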

CCRF-CEM = assay: Cytotoxicity against human CCRF-CEM cells
SN12C = assay: Cytotoxicity against human SN12C cells; in short: as §1
IGROV-1 = assay: Cytotoxicity against human IGROV1 cells; in short: as §1
RXF 393 = assay: Cytotoxicity against human RXF393 cells; in short: as §1
COLO 205 = assay: Cytotoxicity against human COLO205 cells; in short: as §1
[1] = Cytotoxicity against human NCI-ADR-RES cells; in short: as §1
NCI-H460 = assay: Cytotoxicity against human NCI-H460 cells; in short: as §1
SF-539 = assay: Cytotoxicity against human SF539 cells; in short: as §1
PC-3 = assay: Cytotoxicity against human PC3 cells; in short: as §1
NCI-H322M = assay: Cytotoxicity against human NCI-H322M cells; in short: as §1
[2] = Cytotoxicity against human UACC257 cells
In short: (§2)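 Cell line run as part of the 60-cell-line screening panel; growth inhibition was reported as a GI50 for each line.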

A498 = assay: Cytotoxicity against human A498 cells; in short: as §1
[3] = Cytotoxicity against human UO31 cells; in short: as §2
T47D = assay: Cytotoxicity against human T47D cells; in short: as §2
HT-29 = assay: Cytotoxicity against human HT-29 cells; in short: as §1
[4] = Cytotoxicity against human OVCAR4 cells; in short: as §1
[5] = Cytotoxicity against human EKVX cells; in short: as §1
SNB-75 = assay: Cytotoxicity against human SNB75 cells; in short: as §2
ACHN = assay: Cytotoxicity against human ACHN cells; in short: as §1
786-0 = assay: Cytotoxicity against human 786-0 cells; in short: as §1
[6] = Cytotoxicity against human OVCAR3 cells; in short: as §1
SK-OV-3 = assay: Cytotoxicity against human SKOV3 cells; in short: as §1
HL-60(TB) = assay: Cytotoxicity against human HL-60(TB) cells
In short: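 Tested within the NCI 60-cell-line screen, with GI50 as the read-out. Values are the average of two independent experiments. The lowest concentration tested was 10 nM.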

BT-549 = assay: Cytotoxicity against human BT549 cells; in short: as §1
SK-MEL-2 = assay: Cytotoxicity against human SK-MEL-2 cells; in short: as §1
CAKI-1 = assay: Cytotoxicity against human Caki1 cells; in short: as §1
A549 = assay: Cytotoxicity against human A549 cells; in short: as §1
LOX IMVI = assay: Cytotoxicity against human LOXIMVI cells; in short: as §1
MOLT-4 = assay: Cytotoxicity against human MOLT4 cells; in short: as §1
SK-MEL-5 = assay: Cytotoxicity against human SK-MEL-5 cells; in short: as §1
[7] = Cytotoxicity against human HCT15 cells; in short: as §1
HCT-116 = assay: Cytotoxicity against human HCT116 cells; in short: as §1
[8] = Cytotoxicity against human UACC62 cells; in short: as §2
MDA-MB-468 = assay: Cytotoxicity against human MDA-MB-468 cells; in short: as §1
M14 = assay: Cytotoxicity against human M14 cells; in short: as §1
MCF7 = assay: Cytotoxicity against human MCF7 cells; in short: as §1
U-251 = assay: Cytotoxicity against human U251 cells; in short: as §2
NCI-H226 = assay: Cytotoxicity against human NCI-H226 cells; in short: as §1
NCI-H23 = assay: Cytotoxicity against human NCI-H23 cells; in short: as §1
K562 = assay: Cytotoxicity against human K562 cells; in short: as §1
MDA-MB-435 = assay: Cytotoxicity against human MDA-MB-435 cells; in short: as §1
SF-295 = assay: Cytotoxicity against human SF295 cells; in short: as §1
[9] = read-out: pLC50 (the source's name) (converted)

SMILES: COc1cc(/C=C/c2cc(O)c3c(CC=C(C)C)c[nH]c3c2)cc2c1O[C@]1(C)CC[C@@H](O)C(C)(C)[C@H]1C2
- GI50 (MDA-MB-231): 0.724 µM
- LC50 (MDA-MB-231): 50.1 µM
- TGI (MDA-MB-231; read-out: pTGI (converted)): 50.1 µM
- GI50 (CCRF-CEM): 0.148 µM
- CC50 (CCRF-CEM; [9]): 50.1 µM
- TGI (CCRF-CEM; read-out: pTGI (converted)): 50.1 µM
- GI50 (SN12C): 12 µM
- LC50 (SN12C): 50.1 µM
- TGI (SN12C; read-out: pTGI (converted)): 50.1 µM
- GI50 (IGROV-1): 0.417 µM
- CC50 (IGROV-1; [9]): 50.1 µM
- TGI (IGROV-1; read-out: pTGI (converted)): 50.1 µM
- GI50 (RXF 393): 0.0447 µM
- LC50 (RXF 393): 12.9 µM
- TGI (RXF 393; read-out: pTGI (converted)): 0.457 µM
- GI50 (COLO 205): 0.302 µM
- CC50 (COLO 205; [9]): 6.46 µM
- TGI (COLO 205; read-out: pTGI (converted)): 1.35 µM
- GI50 [1]: 8.51 µM
- CC50 [1, 9]: 50.1 µM
- TGI ([1]; read-out: pTGI (converted)): 50.1 µM
- GI50 (NCI-H460): 0.417 µM
- CC50 (NCI-H460; [9]): 50.1 µM
- TGI (NCI-H460; read-out: pTGI (converted)): 50.1 µM
- GI50 (SF-539): 0.0407 µM
- CC50 (SF-539; [9]): 2.95 µM
- TGI (SF-539; read-out: pTGI (converted)): 0.257 µM
- GI50 (PC-3): 0.229 µM
- LC50 (PC-3): 50.1 µM
- TGI (PC-3; read-out: pTGI (converted)): 50.1 µM
- GI50 (NCI-H322M): 10.5 µM
- CC50 (NCI-H322M; [9]): 50.1 µM
- TGI (NCI-H322M; read-out: pTGI (converted)): 50.1 µM
- GI50 ([2]; UACC-257): 1.23 µM
- CC50 ([2]; UACC-257, read-out: pLC50 (the source's name) (converted)): 50.1 µM
- TGI ([2]; UACC-257, read-out: pTGI (converted)): 50.1 µM
- GI50 (A498): 0.129 µM
- CC50 (A498; [9]): 50.1 µM
- TGI (A498; read-out: pTGI (converted)): 0.724 µM
- GI50 ([3]; UO-31): 0.269 µM
- LC50 ([3]; UO-31): 50.1 µM
- TGI ([3]; UO-31, read-out: pTGI (converted)): 1.48 µM
- GI50 (T47D): 5.25 µM
- CC50 (T47D; [9]): 50.1 µM
- TGI (T47D; read-out: pTGI (converted)): 31.6 µM
- GI50 (HT-29): 0.132 µM
- CC50 (HT-29; [9]): 50.1 µM
- TGI (HT-29; read-out: pTGI (converted)): 2 µM
- GI50 ([4]; OVCAR-4): 5.25 µM
- CC50 ([4]; OVCAR-4, read-out: pLC50 (the source's name) (converted)): 50.1 µM
- TGI ([4]; OVCAR-4, read-out: pTGI (converted)): 50.1 µM
- GI50 [5]: 1.07 µM
- CC50 [5, 9]: 50.1 µM
- TGI ([5]; read-out: pTGI (converted)): 50.1 µM
- GI50 (SNB-75): 0.055 µM
- CC50 (SNB-75; [9]): 50.1 µM
- TGI (SNB-75; read-out: pTGI (converted)): 50.1 µM
- GI50 (ACHN): 1.48 µM
- LC50 (concentration killing 50% of cells) (ACHN): 50.1 µM
- TGI (ACHN; read-out: pTGI (converted)): 50.1 µM
- GI50 (786-0): 0.0851 µM
- LC50 (concentration killing 50% of cells) (786-0): 50.1 µM
- TGI (786-0; read-out: pTGI (converted)): 0.501 µM
- GI50 ([6]; OVCAR-3): 13.5 µM
- CC50 ([6]; OVCAR-3, read-out: pLC50 (the source's name) (converted)): 50.1 µM
- TGI ([6]; OVCAR-3, read-out: pTGI (converted)): 50.1 µM
- GI50 (SK-OV-3): 3.55 µM
- LC50 (SK-OV-3): 50.1 µM
- TGI (SK-OV-3; read-out: pTGI (converted)): 32.4 µM
- GI50 (HL-60(TB)): 0.251 µM
- CC50 (HL-60(TB); [9]): 50.1 µM
- TGI (HL-60(TB); read-out: pTGI (converted)): 18.6 µM
- GI50 (BT-549): 0.107 µM
- CC50 (BT-549; [9]): 50.1 µM
- TGI (BT-549; read-out: pTGI (converted)): 13.2 µM
- GI50 (SK-MEL-2): 0.269 µM
- CC50 (SK-MEL-2; [9]): 50.1 µM
- TGI (SK-MEL-2; read-out: pTGI (converted)): 50.1 µM
- GI50 (CAKI-1): 0.263 µM
- LC50 (CAKI-1): 50.1 µM
- TGI (CAKI-1; read-out: pTGI (converted)): 50.1 µM
- GI50 (A549): 1.7 µM
- CC50 (A549; [9]): 50.1 µM
- TGI (A549; read-out: pTGI (converted)): 50.1 µM
- GI50 (LOX IMVI): 0.2 µM
- CC50 (LOX IMVI; [9]): 50.1 µM
- TGI (LOX IMVI; read-out: pTGI (converted)): 1.17 µM
- GI50 (MOLT-4): 0.17 µM
- CC50 (MOLT-4; [9]): 50.1 µM
- TGI (MOLT-4; read-out: pTGI (converted)): 50.1 µM
- GI50 (SK-MEL-5): 0.158 µM
- CC50 (SK-MEL-5; [9]): 1.82 µM
- TGI (SK-MEL-5; read-out: pTGI (converted)): 0.575 µM
- GI50 ([7]; HCT-15): 0.17 µM
- CC50 ([7]; HCT-15, read-out: pLC50 (the source's name) (converted)): 50.1 µM
- TGI ([7]; HCT-15, read-out: pTGI (converted)): 1.55 µM
- GI50 (HCT-116): 3.24 µM
- CC50 (HCT-116; [9]): 50.1 µM
- TGI (HCT-116; read-out: pTGI (converted)): 50.1 µM
- GI50 ([8]; UACC-62): 0.138 µM
- CC50 ([8]; UACC-62, read-out: pLC50 (the source's name) (converted)): 3.63 µM
- TGI ([8]; UACC-62, read-out: pTGI (converted)): 0.407 µM
- GI50 (MDA-MB-468): 0.513 µM
- LC50 (MDA-MB-468): 46.8 µM
- TGI (MDA-MB-468; read-out: pTGI (converted)): 9.33 µM
- GI50 (M14): 0.251 µM
- TGI (M14; read-out: pTGI (converted)): 1.02 µM
- GI50 (MCF7): 0.355 µM
- LC50 (MCF7): 50.1 µM
- TGI (MCF7; read-out: pTGI (converted)): 3.63 µM
- GI50 (U-251): 0.151 µM
- CC50 (U-251; [9]): 50.1 µM
- TGI (U-251; read-out: pTGI (converted)): 50.1 µM
- GI50 (NCI-H226): 4.37 µM
- CC50 (NCI-H226; [9]): 50.1 µM
- TGI (NCI-H226; read-out: pTGI (converted)): 50.1 µM
- GI50 (NCI-H23): 0.427 µM
- CC50 (NCI-H23; [9]): 50.1 µM
- TGI (NCI-H23; read-out: pTGI (converted)): 22.4 µM
- GI50 (K562): 0.224 µM
- CC50 (K562; [9]): 50.1 µM
- TGI (K562; read-out: pTGI (converted)): 7.76 µM
- GI50 (MDA-MB-435): 0.676 µM
- CC50 (MDA-MB-435; [9]): 50.1 µM
- TGI (MDA-MB-435; read-out: pTGI (converted)): 50.1 µM
- GI50 (SF-295; read-out: GI50): < 0.021 µM
- GI50 (SF-295; read-out: pGI50 (converted)): 0.0316 µM
- CC50 (SF-295; [9]): 0.513 µM
- TGI (SF-295; read-out: pTGI (converted)): 0.135 µM
